The array DNA melting data of Ke et al. (doi:10.1101/2024.01.08.574731)

What was measured:
[1] = folding enthalpy; higher = less favourable; fluorescence melt of hairpins on a sequencing array, two-state fit; details: sodium 0.088 M
In short: (§1)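 With Cy3 and quencher oligos annealed, library hairpins on a sequenced MiSeq flow cell were imaged for Cy3 fluorescence in 50 mM Na-HEPES pH 8.0, 25 mM NaCl, in 2.5 °C steps up to 60 °C. Melting temperature and folding enthalpy were derived from bootstrapped two-state fits of signals normalised to pre-quench Cy3 and to control constructs. Four replicates were combined by inverse variance, with fitted temperatures raised by 9.35 °C to match UV melts.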

[2] = melting temperature; fluorescence melt of hairpins on a sequencing array, two-state fit, raised by 9.35 °C to match UV melts; details: sodium 0.088 M
In short: as §1

Sequence	folding enthalpy [1]	Tm [2]
GCCTGGGGAAACCCAAGC ((.((((....)))).))	-21.5 kcal/mol	42.7 °C
GCCTGGGGAAACCCAGAC (.(((((....))))).)	-14.1 kcal/mol	44.5 °C
GCCTGGGGAAACCCGGGC (((.(((....))).)))	-39.2 kcal/mol	64.6 °C
GCCTGTGGAAACATGGGC (((..((....))..)))	-29.4 kcal/mol	47.4 °C
GCCTTAGGAAACTGAGGC ((((.((....)).))))	-41.7 kcal/mol	49 °C
GCCTTCGAAAGAAAAGGC ((((((....)))..)))	-27.7 kcal/mol	45.7 °C
GCCTTCGAAAGAAGGGC ((((((....))).)))	-15 kcal/mol	63.1 °C
GCCTTCGAAAGAAGTGGC ((((((....)))..)))	-22 kcal/mol	44.5 °C
GCCTTCGAAAGAATCGGC ((((((....)))..)))	-23.4 kcal/mol	34.8 °C
GCCTTCGAAAGAATGGC ((((((....))).)))	-27.2 kcal/mol	49 °C
GCCTTGCGAAAGCAGAGC ((..(((....)))..))	-11.7 kcal/mol	51.2 °C
GCCTTGCGAAAGCCAGGC ((((.((....)).))))	-31.4 kcal/mol	62.6 °C
GCCTTGCGAAAGCTAGGC ((((.((....)).))))	-44.4 kcal/mol	67.2 °C
GCCTTGGAAACAAGGC ((((((....))))))	-34.6 kcal/mol	67.8 °C
GCCTTGGGAAACCAAAGC ((.((((....)))).))	-18 kcal/mol	37.6 °C
GCCTTGGGAAACCAAGGC (((((((....)))))))	-44.1 kcal/mol	68.8 °C
GCCTTGGGAAACTAAGGC (((((.(....).)))))	-34.7 kcal/mol	50.9 °C
GCCTTGGGAAACTAGGGC (((.(.(....).).)))	-30.1 kcal/mol	36.5 °C
GCCTTGTCGAAAGACGGC (((..(((....))))))	-18 kcal/mol	47.8 °C
GCCTTTCGAAAGAAGGC (((.(((....))))))	-29.1 kcal/mol	50.4 °C
GCCTTTGGAAACGAAGGC (((((.(....).)))))	-35.4 kcal/mol	51.6 °C
GCGAAAAGTCGC ((((....))))	-12.1 kcal/mol	41.7 °C
GCGAAACCGAAAGGTCGC (((..(((....))))))	-29.9 kcal/mol	54.4 °C
GCGAAAGATCGC ((((....))))	-12.4 kcal/mol	39.9 °C

Sequence	folding enthalpy [1]	Tm [2]
GCGAAAGGAAACCTTCGC (((((.(....).)))))	-34.4 kcal/mol	48.8 °C
GCGAACACGAAAGTGCGC (((..(((....))))))	-21.2 kcal/mol	51 °C
GCGAACCATCGC ((((....))))	-18.7 kcal/mol	47.7 °C
GCGAACCGAAAGGTACGC (((.(((....))).)))	-45.7 kcal/mol	64.3 °C
GCGAACCGAAAGGTCCGC (((.(((....))).)))	-44.5 kcal/mol	62.8 °C
GCGAACGAAAGTTCCCGC ((((((....)))..)))	-16.3 kcal/mol	36.7 °C
GCGAACGGAAACGTTCAC (.(((((....))))).)	-14.4 kcal/mol	46.1 °C
GCGAACGGTCGC ((((....))))	-30.9 kcal/mol	47.7 °C
GCGAAGACTCGC ((((....))))	-15.8 kcal/mol	44.8 °C
GCGAAGCGAAAGCATAGC ((.(.((....)).).))	-15.7 kcal/mol	52.5 °C
GCGAAGCGAAAGCATCGC ((((.((....)).))))	-17.4 kcal/mol	61.1 °C
GCGAAGCGAAAGCCCCGC (((..((....))..)))	-7.44 kcal/mol	36.3 °C
GCGAAGCGAAAGCGTCGC ((((.((....)).))))	-21.3 kcal/mol	68.7 °C
GCGAAGCGAAAGCTAGGC ((..(((....)))..))	-5.32 kcal/mol	40.9 °C
GCGAAGCGAAAGCTCAGC ((..(((....)))..))	-7.68 kcal/mol	41.1 °C
GCGAAGCGAAAGCTCGC (((.(((....))))))	-24.3 kcal/mol	67.1 °C
GCGAAGCGAAAGCTGTGC ((..(((....)))..))	-8.75 kcal/mol	46.5 °C
GCGAAGGATCGC ((((....))))	-9.71 kcal/mol	59.7 °C
GCGAAGGGAAACCTTTGC ((.((((....)))).))	-34.6 kcal/mol	49.8 °C
GCGAAGGTTCGC ((((....))))	-20.8 kcal/mol	50.4 °C
GCGAAGTTCGC ((((...))))	-17 kcal/mol	46.4 °C
GCGAATACTCGC ((((....))))	-22.1 kcal/mol	46.2 °C
GCGAATCTCGC ((((...))))	-19.7 kcal/mol	47.4 °C
GCGAATGCTCGC ((((....))))	-11.5 kcal/mol	57.7 °C

Sequence	folding enthalpy [1]	Tm [2]
GCGAATGGAAACATTTGC ((.((((....)))).))	-33.6 kcal/mol	49.5 °C
GCGAATTCGAAAGAACGC (((..(((....))))))	-20.4 kcal/mol	40.5 °C
GCGACAGGAAACCGTCGC (((((.(....).)))))	-43.4 kcal/mol	58.8 °C
GCGACAGGAAACTACCGC (((..((....))..)))	-20.5 kcal/mol	31.6 °C
GCGACAGGAAACTATCGC ((((.((....)).))))	-31.9 kcal/mol	43.7 °C
GCGACATGTCGC ((((....))))	-37 kcal/mol	63.8 °C
GCGACCACGAAAGTGCGC (((..(((....))))))	-20.9 kcal/mol	48.5 °C
GCGACCCCGAAAGGGCGC (((..(((....))))))	-29.1 kcal/mol	67.7 °C
GCGACCCCTCGC ((((....))))	-23.4 kcal/mol	50.1 °C
GCGACCCTCGC ((((...))))	-20.7 kcal/mol	49.4 °C
GCGACCGAAAGGTCTCGC ((((((....)))..)))	-14.6 kcal/mol	50.2 °C
GCGACCGGAAACGACCGC (((..((....))..)))	-27.4 kcal/mol	41.8 °C
GCGACCGGAAACGATCGC ((((.((....)).))))	-38.7 kcal/mol	55 °C
GCGACCGGAAACGGCCAC (.(.(((....))).).)	-14.4 kcal/mol	32.5 °C
GCGACCGTCGC ((((...))))	-26.8 kcal/mol	45.5 °C
GCGACCTATCGC ((((....))))	-28.4 kcal/mol	49.3 °C
GCGACGCGAAAGCAGCGC (((..((....))..)))	-30.3 kcal/mol	65.7 °C
GCGACGCGAAAGCCTCGC ((((.((....)).))))	-33.3 kcal/mol	60.4 °C
GCGACGCGAAAGCCTGGC ((.(.((....)).).))	-5.89 kcal/mol	28.1 °C
GCGACGCGAAAGCGAGGC ((..(((....)))..))	-12.8 kcal/mol	54.6 °C
GCGACGCGAAAGCTCCGC (((..((....))..)))	-20.2 kcal/mol	50.6 °C
GCGACGGCGAAAGCCCGC (((..(((....))))))	-16.6 kcal/mol	58.1 °C
GCGACGGGAAACCGCCAC (.(.(((....))).).)	-13.4 kcal/mol	31.9 °C
GCGACGGGAAACCGTCAC (.(((((....))))).)	-13 kcal/mol	48.7 °C

Sequence	folding enthalpy [1]	Tm [2]
GCGACTCATCGC ((((....))))	-24.5 kcal/mol	49 °C
GCGACTCGAAAGAGCGC (((.(((....))))))	-32.7 kcal/mol	60.4 °C
GCGACTGGAAACAACCGC (((..((....))..)))	-18.1 kcal/mol	29.2 °C
GCGACTTCTCGC ((((....))))	-25.7 kcal/mol	47.8 °C
GCGAGAGATCGC ((((....))))	-17.5 kcal/mol	50.3 °C
GCGAGATTTCGC ((((....))))	-20.1 kcal/mol	50.1 °C
GCGAGCACTCGC ((((....))))	-26.4 kcal/mol	56.8 °C
GCGAGCCCGAAAGGGCGC (((..(((....))))))	-7.38 kcal/mol	55.8 °C
GCGAGCCCTCGC ((((....))))	-26 kcal/mol	55 °C
GCGAGCCTCGC ((((...))))	-21.9 kcal/mol	49.7 °C
GCGAGCGAAAGCTACCGC ((((((....)))..)))	-18.8 kcal/mol	48.1 °C
GCGAGCGAAAGCTGTCGC ((((((....)))..)))	-23.8 kcal/mol	52.9 °C
GCGAGCGAAAGCTTCGC ((((((....))).)))	-28 kcal/mol	66.1 °C
GCGAGCGGAAACGCTTGC ((.((((....)))).))	-34.4 kcal/mol	61.9 °C
GCGAGCGTCGC ((((...))))	-10.2 kcal/mol	60 °C
GCGAGCTATCGC ((((....))))	-24.2 kcal/mol	60.8 °C
GCGAGCTCTCGC ((((....))))	-30.9 kcal/mol	53.1 °C
GCGAGCTTCGC ((((...))))	-18.5 kcal/mol	49 °C
GCGAGGAGTCGC ((((....))))	-13.4 kcal/mol	52.8 °C
GCGAGGCGAAAGCCATGC ((..(((....)))..))	-17.6 kcal/mol	58.1 °C
GCGAGGCGAAAGCCTGGC ((.((((....)))).))	-24.8 kcal/mol	66.5 °C
GCGAGGCGAAAGCGTTGC ((.(.((....)).).))	-18.6 kcal/mol	55.5 °C
GCGAGGCGAAAGCTTAGC ((.(.((....)).).))	-16.7 kcal/mol	56.9 °C
